The values below come from ChEMBL document CHEMBL1123757, “Selective thromboxane synthetase inhibitors and antihypertensive agents. New derivatives of 4-hydrazino-5H-pyridazino[4,5-b]indole, 4-hydrazinopyridazino[4,5-a]indole, and related compounds” (J Med Chem, 1987).

For orientation: inhibition means the change of the read-out against control, counted positive when it falls.

Structures are written as SMILES.

Assay [1] relates to Rattus norvegicus. In words: Antihypertensive activity in spontaneously hypertensive rats (SHR) measured by percentage fall in arterial pressure (AP) at 1 mg/kg administered intraperitoneally at 1 h;No significance. The assay is classed as functional, organism-based. Also noted: dose 1 mg/kg. The settings on record: Artery. In outline: (§1)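 Unanesthetized Okamoto-strain SHR, male and female, 8 weeks old, 300–350 g, systolic pressure ≥190 mmHg, heart rate 400–650 beats/min; five animals per dose. Given ip at 2.5 mL/kg, dissolved or suspended in normal saline or saline with 0.2% (carboxymethyl)cellulose and 1.0% Tween 80. Tail AP and CR recorded by mechanical transduction at set times; reported as percentage fall from control.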

Assay [2] relates to Rattus norvegicus. In words: Percent fall in systolic blood pressure, directly measured on carotid (iv on the jugular vein) of spontaneously hypertensive rats at 1 mg/kg after 240 minutes; No significance. The assay is classed as functional, organism-based. Also noted: dose 1 mg/kg. The settings on record: Artery. The method, boiled down: (§2)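 Anesthetized (sodium pentobarbital, 70 mg/kg) male and female Okamoto SHR, 8 weeks old, 300–350 g. Given iv into the jugular vein in normal saline. Arterial pressure and cardiac rhythm are recorded directly from the carotid by polygraph at set times after dosing. Each is expressed as percent change from the pre-dose control value.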

Assay [3] concerns Rattus norvegicus. In words: Percent fall in systolic blood pressure, directly measured on carotid (iv on the jugular vein) of spontaneously after 180 minutes; No significance. It counts as functional, organism-based. The settings on record: Artery. The method, boiled down: as §2
The test system of assay [4] is Rattus norvegicus. As to the kind of experiment: Antihypertensive activity in spontaneously hypertensive rats (SHR) measured by percentage fall in arterial pressure (AP) at 25 mg/kg administered perorally at 24 h;No significance. It counts as functional, organism-based. Particulars: Artery. Details: dose 25 mg/kg. The method, boiled down:
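Oral dosing at 2.5 mL/kg to unanesthetized male and female Okamoto-strain SHR (8 weeks old, 300–350 g, systolic pressure ≥190 mmHg, heart rate 400–650 beats/min), five per dose. Vehicle was normal saline or saline with 0.2% (carboxymethyl)cellulose and 1.0% Tween 80. AP measured on the tail by mechanical transduction at set times; expressed as percentage fall from control.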

Assay [5] concerns Rattus norvegicus. In words: Antihypertensive activity in spontaneously hypertensive rats (SHR) measured by percentage fall in arterial pressure (AP) at 1 mg/kg administered intraperitoneally at 5 h;No significance. The assay is classed as functional, organism-based. Details: dose 1 mg/kg. Particulars: Artery. The method, boiled down: as §1
Assay [6] deals with Rattus norvegicus. In words: Antihypertensive activity in spontaneously hypertensive rats (SHR) measured by percentage fall in cardiac rhythm (CR) at 25 mg/kg administered perorally at 24 h;No significance. The assay is classed as functional, organism-based. Details: dose 25 mg/kg. The settings on record: Heart. In outline:
(§3)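 Conscious SHR (Okamoto strain), 8 weeks old, male and female, 300–350 g, systolic BP ≥190 mmHg, CR 400–650 beats/min. Given ip or po at 2.5 mL/kg in normal saline or saline with 0.2% (carboxymethyl)cellulose and 1.0% Tween 80. Tail AP and CR recorded by mechanical transduction at 1, 3, 5 and 24 h, five animals per dose. Effect expressed as % fall versus control.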

Assay [7] relates to Rattus norvegicus. As to the kind of experiment: Antihypertensive activity in spontaneously hypertensive rats (SHR) measured by percentage fall in arterial pressure (AP) at 1 mg/kg administered intraperitoneally at 24 h;No significance. It counts as functional, organism-based. Details: dose 1 mg/kg. The settings on record: Artery. In outline: as §1
The species named for assay [8] is Homo sapiens. As to the kind of experiment: In vitro inhibition of platelet aggregation induced by ADP-II (PRP incubated for 5 minutes at 37 degree C) at 10e-5 M; No significance. It counts as functional. In outline:
(§4)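 Human venous blood anticoagulated with 3.8% sodium citrate (1:9). PRP from centrifugation at 800 rpm for 10 min at room temperature. Count adjusted with PPP to […]. Compound in saline with 10% ethylene glycol is added to PRP and incubated at 37 °C before the agonist. Agonists: ADP 2×10^-5 M, AA 0.6 mM, PGH2 2.8 μM, adrenaline 0.6 μM. Born absorbance aggregometry; n = 5.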

Assay [9] has as its system Rattus norvegicus. As to the kind of experiment: Antihypertensive activity in spontaneously hypertensive rats (SHR) measured by percentage fall in cardiac rhythm (CR) at 25 mg/kg administered perorally at 5 h;No significance. It counts as functional, organism-based. Also noted: dose 25 mg/kg. The settings on record: Heart. In outline:
as §3

Assay [10] deals with Rattus norvegicus. In words: Antihypertensive activity in spontaneously hypertensive rats (SHR) measured by percentage fall in cardiac rhythm (CR) at 5 mg/kg administered intraperitoneally at 24 h;No significance. The settings on record: Heart. Details: dose 5 mg/kg. It counts as functional, organism-based. In outline: as §3
The subject of assay [11] is Rattus norvegicus. As to the kind of experiment: Antihypertensive activity in spontaneously hypertensive rats (SHR) measured by percentage fall in cardiac rhythm (CR) at 5 mg/kg administered intraperitoneally at 5 h;No significance. The assay is classed as functional, organism-based. Details: dose 5 mg/kg. The settings on record: Heart. The method, boiled down: as §3

Assay [12] is filed under the species Homo sapiens. As to the kind of experiment: In vitro inhibition of platelet aggregation induced by […] (PRP incubated for 5 minutes at 37 degree C) at 10e-5 M; No significance. The assay is classed as functional.
Assay [13] has as its system Rattus norvegicus. In words: Antihypertensive activity in spontaneously hypertensive rats (SHR) measured by percentage fall in arterial pressure (AP) at 1 mg/kg administered intraperitoneally at 3 h;No significance. The assay is classed as functional, organism-based. Also noted: dose 1 mg/kg. The settings on record: Artery. In outline: as §1
The test system of assay [14] is Rattus norvegicus. As to the kind of experiment: Antihypertensive activity in spontaneously hypertensive rats (SHR) measured by percentage fall in arterial pressure (AP) at 25 mg/kg administered intraperitoneally at 24 h; No significance. Details: dose 25 mg/kg. The assay is classed as functional, organism-based. The settings on record: Artery. In outline: as §1

The species named for assay [15] is Homo sapiens. In words: In vitro inhibition of platelet aggregation induced by AA (PRP incubated for 60 minutes at 37 degree C) at 10e-5 M; No significance. It counts as functional. In outline: as §4
Assay [16] is filed under the species Homo sapiens. In words: No significance in vitro inhibition of platelet aggregation induced by ADP-II (PRP incubated for 60 minutes at 37 degree C) at 10e-5 M;No significance. The assay is classed as functional. The method, boiled down: as §4
Assay [17] has as its system Rattus norvegicus. In words: Antihypertensive activity in spontaneously hypertensive rats (SHR) measured by percentage fall in arterial pressure (AP) at 25 mg/kg administered intraperitoneally at 3 h. The assay is classed as functional, Artery. Particulars: route intraperitoneal. In outline: as §1
The test system of assay [18] is Rattus norvegicus. As to the kind of experiment: Antihypertensive activity in spontaneously hypertensive rats (SHR) measured by percentage fall in cardiac rhythm (CR) at 25 mg/kg administered intraperitoneally at 3 h. It counts as functional, Heart. Particulars: route intraperitoneal. In outline:
as §1

The subject of assay [19] is Rattus norvegicus. In words: Antihypertensive activity in spontaneously hypertensive rats (SHR) measured by percentage fall in arterial pressure (AP) at 25 mg/kg administered intraperitoneally at 1 h. It counts as functional, Artery. Particulars: route intraperitoneal. In outline: as §1
The subject of assay [20] is Rattus norvegicus. In words: Antihypertensive activity in spontaneously hypertensive rats (SHR) measured by percentage fall in cardiac rhythm (CR) at 25 mg/kg administered intraperitoneally at 1 h. The assay is classed as functional, Heart. The settings on record: route intraperitoneal. In outline:
as §1

In assay [21] the test system is Rattus norvegicus. As to the kind of experiment: Antihypertensive activity in spontaneously hypertensive rats (SHR) measured by percentage fall in cardiac rhythm (CR) at 25 mg/kg administered intraperitoneally at 5 h; No significance. The assay is classed as functional, organism-based. Details: dose 25 mg/kg. The settings on record: Heart. In outline:
as §3

The species named for assay [22] is Homo sapiens. As to the kind of experiment: In vitro inhibition of platelet aggregation induced by ADP-II (PRP incubated for 60 minutes at 37 degree C) at 10e-5 M. It counts as functional. Particulars: 1 h. The method, boiled down:
as §4

Assay [23] relates to Rattus norvegicus. As to the kind of experiment: Antihypertensive activity in spontaneously hypertensive rats (SHR) measured by percentage fall in arterial pressure (AP) at 25 mg/kg administered intraperitoneally at 5 h. It counts as functional, Artery. The settings on record: route intraperitoneal. The method, boiled down: as §1

For the compound `NNc1[nH]ncc2c3cc(O)ccc3nc1-2`, the “Decrease in AP” value in assay [1], in [4] and in [5] was “No significant values” each time. Further, the “Decrease in blood pressure” value in assay [2] and in assay [3] was “No significant values” in each case. Besides, in assay [6], the “Decrease in CR” value was “No significant values”.
Consider `NNc1[nH]ncc2c3cc(OCc4ccccc4)ccc3nc1-2`, for which the “Decrease in AP” value in assay [7], in assay [13], in [14] and in [5] was “No significant values” throughout. The inhibition entry in assay [8], in assay [12], in assay [15] and in [16] was “No significant values” each time. Moreover, the “Decrease in CR” value in [9], in assay [10], in assay [11] and in assay [6] was “No significant values” each time.
For the compound `COc1ccc2[nH]c3c(O)nncc3c2c1`, the inhibition entry in [8], in assay [12], in assay [15] and in assay [21] was “No significant values” in each case. Also, the “Decrease in AP” value is 10% in assay [17], 10% in assay [19] and 5% in [23]. In addition, the results for the “Decrease in CR” value in [18] and in assay [20] were 5% and 7%, respectively. In addition, the inhibition at 10 µM in assay [22] was found to be 100%.
